In assay [1] the test system is MCF7. In words: Inhibition of microtubule organization in human MCF7 cells at 4 uM after 24 hrs by immunofluorescence analysis. It counts as cell-based. Put shortly: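 MCF-7 cells were grown in DMEM with 10% fetal calf serum and penicillin/streptomycin at 37 °C and 5% CO2. Cells on cover slips were treated for 24 h, then fixed in 4% paraformaldehyde for 20 min. They were permeabilised with 0.2% Triton X-100, held in methanol at 4 °C overnight and blocked with 1% BSA. Staining used anti-α-tubulin (1:100, 2 h RT), FITC secondary and a DAPI/PI mount, with confocal imaging.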

For the next assay, the system named is IMR-32. In words: Cytotoxicity against human IMR32 cells after 48 hrs assessed as inhibition of cell growth at 10 uM after 48 hrs by SRB assay relative to control. It counts as functional. The following applies: for inhibition of growth at 10 µM: IMR-32, 48 h, read-out: GI. The gist of the method: (§1)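 SRB protein assay in DMEM with 10% FBS at 37 °C, 5% CO2, 100% relative humidity. Cells seeded in 96-well plates, incubated 24 h, then exposed to drug at 10 µM for 48 h and processed per standard protocol. Absorbance read at 560 nm; growth percentage calculated for test wells relative to control wells.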
On the technique in general: In SRB staining, fixed cells bind dye roughly in proportion to their protein.

The test system of another assay is THP-1. In words: Cytotoxicity against human THP1 cells after 48 hrs assessed as inhibition of cell growth at 10 uM after 48 hrs by SRB assay relative to control. In kind it is functional. The following applies: THP-1, 48 h, read-out: GI. Put shortly: as §1
The next assay deals with HEp-2. In words: Cytotoxicity against human Hep2 cells after 48 hrs assessed as inhibition of cell growth at 10 uM after 48 hrs by SRB assay relative to control. In kind it is functional. The conditions noted are these: for inhibition of growth at 10 µM: HEp-2, 48 h, read-out: GI. Put shortly: as §1
For a further assay, the system named is PC-3. In words: Cytotoxicity against human PC3 cells after 48 hrs assessed as inhibition of cell growth at 10 uM after 48 hrs by SRB assay relative to control. In kind it is functional. The conditions noted are these: PC-3, 48 h, read-out: GI. The gist of the method: as §1
Assay [2] concerns MCF7. In words: Cytotoxicity against human MCF7 cells after 48 hrs assessed as inhibition of cell growth at 10 uM after 48 hrs by SRB assay relative to control. It counts as functional. The following applies: MCF7, 48 h, read-out: GI. The gist of the method:
as §1

Another assay relates to A549. In words: Cytotoxicity against human A549 cells assessed as inhibition of cell growth at 10 uM after 48 hrs by SRB assay relative to control. In kind it is functional. The conditions noted are these: for inhibition of growth at 10 µM: A549, 48 h, read-out: GI. The gist of the method: as §1
The test system of the next assay is COLO 205. In words: Cytotoxicity against human COLO205 cells after 48 hrs assessed as inhibition of cell growth at 10 uM after 48 hrs by SRB assay relative to control. In kind it is functional. The conditions noted are these: COLO 205, 48 h, read-out: GI. The gist of the method: as §1
The test system of assay [3] is MCF7. In words: Cell cycle arrest in human MCF7 cells assessed as accumulation at G2/M phase at 4 uM after 24 hrs by FACS analysis (reference value: 34.88%). It counts as functional. (In general: In flow cytometry, cells or beads pass a laser one at a time.)
Assay [4] deals with MCF7. In words: Cell cycle arrest in human MCF7 cells assessed as accumulation at G1 phase at 4 uM after 24 hrs by FACS analysis (reference value: 58.33%). In kind it is functional.
In assay [5] the test system is MCF7. In words: Cell cycle arrest in human MCF7 cells assessed as accumulation at S phase at 4 uM after 24 hrs by FACS analysis (reference value: 6.79%). In kind it is functional.

Activity calls are given as the source filed them. The calls are words filed in the database; no cut-off is given here.

The values that follow come from ChEMBL document CHEMBL2086239, “Synthesis and biological evaluation of combretastatin-amidobenzothiazole conjugates as potential anticancer agents” (Eur J Med Chem, 2012).

For `COC(=O)Nc1nc2cc(C(=O)c3cccs3)ccc2[nH]1`, the inhibition result in the assay with MCF7 [1] was “Active”.

In the case of `COc1ccc(/C=C\c2cc(OC)c(OC)c(OC)c2)cc1OCC(=O)Nc1nc2ccc(Cl)cc2s1`, the inhibition of growth at 10 µM with IMR-32 worked out at 51%; with THP-1, 70%; in the assay on HEp-2, 47%; with PC-3 it was 41%; in the assay with MCF7 [2] it was 21%; in the assay on COLO 205 it was 17%. The “growth inhibition (GI)” value in the assay with A549 was “inactive”.

For the compound `COc1ccc(/C=C\c2cc(OC)c(OC)c(OC)c2)cc1OCC(=O)Nc1nc2ccc([N+](=O)[O-])cc2s1`, the inhibition of growth at 10 µM in the assay on IMR-32 came to 88%; with THP-1 it was 80%; in the assay on PC-3, 47%; in the assay on MCF7 [2] it was 69%; with A549 it was 50%; with COLO 205, 46%. Further, in the assay with HEp-2, the “growth inhibition (GI)” value is “inactive”.

`COc1ccc(/C=C\c2cc(OC)c(OC)c(OC)c2)cc1OCC(=O)Nc1ccc2ncsc2c1`: the inhibition of growth at 10 µM was 46% in the assay on IMR-32; 41% with THP-1; 20% in the assay with HEp-2; 58% in the assay with PC-3; 19% in the assay on MCF7 [2]; 11% in the assay with COLO 205. The “growth inhibition (GI)” value in the assay on A549 was “inactive”.

Consider `CCOc1ccc2nc(NC(=O)COc3cc(/C=C\c4cc(OC)c(OC)c(OC)c4)ccc3OC)sc2c1`, for which the results for the Activity in the assay with MCF7 [3], with MCF7 [4] and with MCF7 [5] were 37.67%, 48.43% and 13.91%, respectively. Also, the inhibition of growth at 10 µM is 54% with IMR-32; 37% in the assay with THP-1; 49% with HEp-2; 37% in the assay on PC-3; 35% with MCF7 [2]; 27% with A549. The inhibition of growth at 10 µM in the assay on COLO 205 amounted to 45%.

`COc1cccc2c1C(=O)c1c(O)c3c(c(O)c1C2=O)C[C@@](O)(C(=O)CO)C[C@@H]3O[C@H]1C[C@H](N)[C@H](O)[C@H](C)O1` [DOXORUBICIN]: the inhibition of growth at 10 µM with IMR-32 was 73%; with THP-1, 83%; in the assay with HEp-2, 56%; in the assay with PC-3, 75%; in the assay with MCF7 [2] it was 45%; with A549 it was 52%. The inhibition of growth at 10 µM in the assay on COLO 205 was found to be 26%.

Consider `COc1ccc(/C=C\c2cc(OC)c(OC)c(OC)c2)cc1OCC(=O)Nc1nc2c(C)cccc2s1`, for which the Activity with MCF7 [3] was found to be 28.48%; with MCF7 [4], 68.06%; in the assay on MCF7 [5], 3.46%. For the same compound, the inhibition of growth at 10 µM in the assay on IMR-32 is 34%; with THP-1 it was 19%; with PC-3, 24%; in the assay on MCF7 [2] it was 29%; with COLO 205, 24%. The “growth inhibition (GI)” value in the assay with HEp-2 and in the assay on A549 was “inactive” in each case.

Turning to `COc1ccc(/C=C\c2cc(OC)c(OC)c(OC)c2)cc1OCC(=O)Nc1nc2cc(C)c(C)cc2s1`, the Activity in the assay on MCF7 [3] was 16.37%; in the assay on MCF7 [4], 80.59%; in the assay on MCF7 [5], 3.04%. Further, the inhibition of growth at 10 µM stood at 55% in the assay on IMR-32; 76% in the assay with THP-1; 23% with HEp-2; 36% with PC-3; 68% in the assay on MCF7 [2]; 41% with A549. In addition, the inhibition of growth at 10 µM with COLO 205 was 51%.

As for `COc1ccc(/C=C\c2cc(OC)c(OC)c(OC)c2)cc1OCC(=O)Nc1nc2ccc(C)cc2s1`, the results for the Activity in the assay on MCF7 [3], in the assay with MCF7 [4] and with MCF7 [5] were 42.82%, 41.7% and 15.53%, respectively. Further, the “growth inhibition (GI)” value with IMR-32 is “inactive”. Moreover, the inhibition of growth at 10 µM is 27% with THP-1; 44% with HEp-2; 22% with PC-3; 57% with MCF7 [2]; 37% in the assay on A549; 33% with COLO 205.
